Data from ChEMBL document CHEMBL4257575, “Discovery of Novel Flavonoid Dimers To Reverse Multidrug Resistance Protein 1 (MRP1, ABCC1) Mediated Drug Resistance in Cancers Using a High Throughput Platform with "Click Chemistry"” (J Med Chem, 2018).

Target: Multidrug resistance-associated protein 1 (Homo sapiens, UniProt P33527)
Assay: Inhibition of MRP1 in human 2008/MRP1 cells assessed as potentiation of doxorubicin-induced cytotoxicity by measuring cell survival at 2 uM after 5 days by MTS assay relative to control
Type: cell-based
Settings: 120 h
How it was run: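 2008/MRP1 cells (retroviral human MRP1 transfectant; RPMI 1640, 10% FBS) at 4,000 per well, with 100 nM doxorubicin plus crude, unpurified click products in DMSO: 2 µM in the primary screen, 1 µM in the secondary. Incubated 5 days at 37 °C. MTS/PMS added for 2 h at 37 °C, absorbance read at 490 nm. % survival is relative to wells without DOX or product. Run in triplicate, at least three experiments.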

Multidrug resistance-associated protein 1, sequence (P33527 whole entry): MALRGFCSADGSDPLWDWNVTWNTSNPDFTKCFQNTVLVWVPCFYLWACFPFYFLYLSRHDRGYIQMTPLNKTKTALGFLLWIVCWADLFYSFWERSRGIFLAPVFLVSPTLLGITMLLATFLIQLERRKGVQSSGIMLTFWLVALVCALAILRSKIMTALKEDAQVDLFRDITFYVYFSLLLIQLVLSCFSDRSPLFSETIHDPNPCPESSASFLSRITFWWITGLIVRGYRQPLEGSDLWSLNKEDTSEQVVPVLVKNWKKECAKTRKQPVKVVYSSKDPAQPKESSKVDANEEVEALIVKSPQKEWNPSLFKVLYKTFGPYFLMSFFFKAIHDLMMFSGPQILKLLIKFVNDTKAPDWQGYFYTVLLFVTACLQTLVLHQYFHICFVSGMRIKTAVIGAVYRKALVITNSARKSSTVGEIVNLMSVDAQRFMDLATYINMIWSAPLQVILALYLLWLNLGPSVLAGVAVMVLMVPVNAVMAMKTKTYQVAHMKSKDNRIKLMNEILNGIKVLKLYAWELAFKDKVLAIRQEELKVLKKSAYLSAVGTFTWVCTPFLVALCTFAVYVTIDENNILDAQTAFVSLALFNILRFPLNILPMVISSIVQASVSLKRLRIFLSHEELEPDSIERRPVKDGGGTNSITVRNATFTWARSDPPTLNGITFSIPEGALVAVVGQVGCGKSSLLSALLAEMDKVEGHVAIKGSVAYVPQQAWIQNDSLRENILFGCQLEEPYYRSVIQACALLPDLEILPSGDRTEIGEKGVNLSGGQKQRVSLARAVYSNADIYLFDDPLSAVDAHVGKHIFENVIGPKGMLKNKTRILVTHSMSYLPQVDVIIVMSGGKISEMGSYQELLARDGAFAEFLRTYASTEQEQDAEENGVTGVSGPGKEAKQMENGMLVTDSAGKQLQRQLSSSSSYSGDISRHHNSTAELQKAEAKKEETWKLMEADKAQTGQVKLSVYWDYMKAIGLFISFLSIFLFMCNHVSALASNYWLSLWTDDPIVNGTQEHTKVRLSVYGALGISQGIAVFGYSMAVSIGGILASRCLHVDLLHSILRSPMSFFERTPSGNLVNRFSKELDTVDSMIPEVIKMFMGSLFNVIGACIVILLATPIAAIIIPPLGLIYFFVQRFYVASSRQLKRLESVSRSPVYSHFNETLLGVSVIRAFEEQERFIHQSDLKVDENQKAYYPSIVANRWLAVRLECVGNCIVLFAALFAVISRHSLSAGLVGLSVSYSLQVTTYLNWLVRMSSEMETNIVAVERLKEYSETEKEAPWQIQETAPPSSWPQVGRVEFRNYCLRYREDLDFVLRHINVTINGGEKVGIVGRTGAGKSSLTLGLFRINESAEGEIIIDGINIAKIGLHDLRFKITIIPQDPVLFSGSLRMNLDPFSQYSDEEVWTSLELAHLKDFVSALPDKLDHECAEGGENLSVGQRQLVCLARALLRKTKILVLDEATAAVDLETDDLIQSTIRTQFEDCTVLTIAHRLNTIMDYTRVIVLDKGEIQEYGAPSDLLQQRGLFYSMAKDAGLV

SMILES | Survival [%]
[N-]=[N+]=NCCOCCOCCOc1ccc(-c2cc(=O)c3cc(F)ccc3o2)cc1 | 85
O=c1cc(-c2ccccc2)oc2cc(OCCCc3cn(CCOc4cccc5c(=O)cc(-c6ccccc6)oc45)nn3)ccc12 | 56
Cc1ccc2oc(-c3ccc(OCCOCCOCCn4cc(CCN5C(=O)c6ccccc6C5=O)nn4)cc3)cc(=O)c2c1 | 81
Cc1ccc(C(=O)/C=C/c2ccc(OCCCCc3cn(CCOCCOc4cccc(-c5oc6ccccc6c(=O)c5OCc5ccccc5)c4)nn3)cc2)c(O)c1 | 79
O=c1[nH]c(-c2ccc(OCCCc3cn(CCOCCOCCOc4ccc5c(=O)cc(-c6ccccc6)oc5c4)nn3)cc2)nc2ccccc12 | 60
O=c1cc(-c2ccc(OCCOCCOCCn3cc(CCCOc4ccc5c(=O)cc(-c6ccccc6)oc5c4)nn3)cc2)oc2ccccc12 | 54
COc1cccc(COc2c(-c3ccc(OCCOCCn4cc(CCCCOc5ccc(C=O)cc5)nn4)cc3)oc3ccccc3c2=O)c1 | 76
O=Cc1ccc(OCCCCc2cn(CCOCCOCCOc3ccc4c(=O)cc(-c5ccccc5)oc4c3)nn2)cc1 | 81
O=c1cc(-c2ccccc2)oc2cc(OCCOCCn3cc(CN(Cc4cn(CCOCCOc5ccc6oc(-c7ccccc7)cc(=O)c6c5)nn4)Cc4cn(CCOCCOc5ccc6oc(-c7ccccc7)cc(=O)c6c5)nn4)nn3)ccc12 | 83
[N-]=[N+]=NCCOCCOCCOc1ccc(-c2oc3ccccc3c(=O)c2OCc2ccccc2)cc1 | 74
COCOc1cc(OCc2ccccc2)c2c(=O)cc(-c3ccc(OCCCc4cn(CCOCCOc5ccc6c(=O)cc(-c7ccccc7)oc6c5)nn4)cc3)oc2c1 | 54
COc1cccc(COc2c(-c3ccc(OCCOCCn4cc(CCCCOc5ccc(/C=C/C(=O)c6cc(C)ccc6O)cc5)nn4)cc3)oc3ccccc3c2=O)c1 | 75
Cc1ccc2oc(-c3ccc(OCCOCCOCCn4cc(-c5cccc(-c6cn(CCOCCOCCOc7ccc(-c8cc(=O)c9cc(C)ccc9o8)cc7)nn6)c5)nn4)cc3)cc(=O)c2c1 | 77
O=C(/C=C/c1ccc(OCCCCc2cn(CCOCCOCCOc3ccc4c(=O)cc(-c5ccccc5)oc4c3)nn2)cc1)c1ccccc1O | 72
O=c1c(OCc2ccccc2)c(-c2ccc(OCCOCCn3cc(CNc4ccccc4)nn3)cc2)oc2ccccc12 | 91
[N-]=[N+]=NCCOCCOc1ccc(-c2cc(=O)c3ccccc3o2)cc1 | 78
Cc1ccc2oc(-c3ccc(OCCOCCOCCn4cc(CCCCOc5ccc(/C=C/C(=O)c6ccc(F)cc6O)cc5)nn4)cc3)cc(=O)c2c1 | 63
O=c1cc(-c2ccc(OCCCc3cn(CCOCCOc4ccc(-c5oc6ccccc6c(=O)c5OCc5ccccc5)cc4)nn3)cc2)oc2ccccc12 | 50
O=C(/C=C/c1ccc(OCCCCc2cn(CCOc3cccc4c(=O)cc(-c5ccccc5)oc34)nn2)cc1)c1ccc(F)cc1O | 73
C#CCCCOc1ccc(-c2cc(=O)c3c(OCc4ccccc4)cc(OCOC)cc3o2)cc1 | 67
O=Cc1ccc(OCCCCc2cn(CCOc3cccc4c(=O)cc(-c5ccccc5)oc34)nn2)cc1 | 83
O=Cc1ccc(OCCCCc2cn(CCOCCOc3ccc(-c4oc5ccccc5c(=O)c4OCc4ccccc4)cc3)nn2)cc1 | 59
Cc1ccc2oc(-c3ccc(OCCOCCOCCn4cc(CCCOc5ccc(-c6nc7ccccc7c(=O)[nH]6)cc5)nn4)cc3)cc(=O)c2c1 | 72
Cc1ccc2oc(-c3ccc(OCCOCCOCCn4cc(CNc5ccccc5)nn4)cc3)cc(=O)c2c1 | 86
[N-]=[N+]=NCCOCCOc1ccc(-c2cc(=O)c3cc(F)ccc3o2)cc1 | 90
O=c1cc(-c2ccc(OCCOCCn3cc(CCCOc4ccc(-c5cc(=O)c6cc(F)ccc6o5)cc4)nn3)cc2)oc2ccccc12 | 93
O=c1[nH]c(-c2ccc(OCCCc3cn(CCOCCOCCOc4ccc(-c5oc6ccccc6c(=O)c5OCc5ccccc5)cc4)nn3)cc2)nc2ccccc12 | 68
[N-]=[N+]=NCCOc1ccc2c(=O)cc(-c3ccccc3)oc2c1 | 79
C#CCCCOc1ccc(-c2cc(=O)c3ccccc3o2)cc1 | 74
